Source: PubChem BioAssay AID623915 (Johns Hopkins Ion Channel Center, 2012)
“And” between values parts separate entries of the source, which are not always exact repeats. Identical values can stand only once. The source made the active and inactive calls.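 Rule for the calls: active = more than 50% block of the TASK1 potassium channel current at 10 µM; inactive = the rest.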

Target: Potassium channel subfamily K member 3 (Rattus norvegicus) (UniProt O54912)
Experiment: KCNK3 channel block by electrophysiology – automated electrophysiology, QPatch, CHO cells, selectivity assay for KCNK9 inhibitor project, SAR follow-up (AID 623915)
Details: CHO-TASK1 cells, QPatch whole-cell current inhibition
Outline: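 Material: CHO cells with tetracycline-inducible rat TASK1 (KCNK3) channel | Buffer or medium: 140 mM K+ external solution, pH 7.40 | Dosing: Cumulative concentration series, one cell per dose-response | Schedule: 5 min per concentration | Technique: Automated whole-cell voltage clamp, ramp protocol, current at -30 mV | Controls: Full block by 2 mM Ba2+ at pH 5.8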

Sequence of Potassium channel subfamily K member 3 (Rattus norvegicus) (O54912 whole entry, looked up): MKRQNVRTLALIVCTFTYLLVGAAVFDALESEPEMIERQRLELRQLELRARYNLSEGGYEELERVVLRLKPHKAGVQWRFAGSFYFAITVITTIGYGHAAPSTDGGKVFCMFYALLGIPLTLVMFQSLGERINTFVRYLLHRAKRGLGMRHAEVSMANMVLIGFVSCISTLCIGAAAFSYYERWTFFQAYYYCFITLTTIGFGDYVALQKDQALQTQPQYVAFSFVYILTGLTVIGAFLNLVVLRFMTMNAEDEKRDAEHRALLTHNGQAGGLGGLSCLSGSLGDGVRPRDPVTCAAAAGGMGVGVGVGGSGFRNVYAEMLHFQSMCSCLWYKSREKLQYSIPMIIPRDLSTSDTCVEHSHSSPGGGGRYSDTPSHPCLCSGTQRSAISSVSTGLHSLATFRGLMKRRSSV

Row | IC50 | outcome | SMILES
1 | 1960 nM and 6430 nM | – | C[C@@H]([C@@H]1CC2CC[C@H]1C2)n1c(-c2ccsc2)n[nH]c1=S
2 | – | inactive | C[C@H]([C@@H]1CC2CC[C@H]1C2)n1c(-c2ccsc2)n[nH]c1=S
3 | 820 nM | – | CC(C1CC2CCC1C2)n1c(-c2ccco2)n[nH]c1=S (stereo unspecified)
4 | 3200 nM | – | C[C@@H]([C@@H]1CC2CC[C@H]1C2)n1c(-c2ccco2)n[nH]c1=S
5 | 1850 nM | – | CC(C1CC2CCC1C2)n1c(-c2ccco2)nn(CCc2ccncc2)c1=S (stereo unspecified)
6 | 6430 nM | – | C[C@H](C1CCCCC1)n1c(-c2ccsc2)n[nH]c1=S
